Reference: ChEMBL document CHEMBL1146764, “Synthesis and evaluation of novel 1,4-naphthoquinone derivatives as antiviral, antifungal and anticancer agents” (2004)
≈ marks a conversion by molar mass, not a printed value.

Tests used:
Aspergillus fumigatus = assay: Minimum inhibitory concentration towards Aspergillus fumigatus; format: functional
Candida albicans [1] = assay: Minimum inhibitory concentration towards Candida albicans; format: functional
Cryptococcus neoformans [2] = assay: Minimum inhibitory concentration towards Cryptococcus neoformans; format: functional
Klebsiella pneumoniae = assay: Minimum inhibitory concentration towards Klebsiella pneumoniae; format: functional
Microsporum canis = assay: Minimum inhibitory concentration towards Microsporum canis; format: functional
Pseudomonas aeruginosa = assay: Minimum inhibitory concentration towards Pseudomonas aeruginosa; format: functional
Staphylococcus aureus = assay: Minimum inhibitory concentration towards Staphylococcus aureus; format: functional
Trichophyton benhamiae = assay: Minimum inhibitory concentration towards Trichophyton mentagrophytes; format: functional, Trichophyton mentagraphytes
[3] = system: Agrobacterium tumefaciens; assay: Minimum inhibitory concentration towards Agrobacterium tumefaciens; format: functional
Rattus norvegicus [4] = assay: Anticancer activity against Lymphoid Leukemia L-1210 in rats at dose of 1.56 mg/kg; format: functional
Method in brief: (§1)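 Lymphoid leukaemia L-1210 in rats, six animals per dose group, doses 1.56–25 mg/kg. Survivors counted per group. T/C (%) compares a tumour evaluation parameter in treated versus control animals.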

Rattus norvegicus [5] = assay: Anticancer activity against Lymphoid Leukemia L-1210 in rats at dose of 3.12 mg/kg; format: functional; method in brief: as §1
Rattus norvegicus [6] = assay: Anticancer activity against Lymphoid Leukemia L-1210 in rats at dose of 6.25 mg/kg; format: functional; method in brief: as §1
Rattus norvegicus [7] = assay: Number of survivors out of 6 rats treated at 1.56 mg/kg; format: functional; method in brief: as §1
Rattus norvegicus [8] = assay: Number of survivors out of 6 rats treated at 3.12 mg/kg; format: functional; method in brief: as §1
Rattus norvegicus [9] = assay: Number of survivors out of 6 rats treated at 6.25 mg/kg; format: functional; method in brief: as §1
Influenza A virus = assay: In vitro antiviral activity of compound against Influenza-A virus; format: functional
Candida albicans [10] = assay: Minimum inhibitory concentration towards C. albicans; value ranges from 7.8-7.9 ug/mL; format: functional, organism-based
Cryptococcus neoformans [11] = assay: Minimum inhibitory concentration towards C. neoformans; value ranges from 3.5-3.9 ug/mL; format: functional, organism-based
Rattus norvegicus [12] = assay: Anticancer activity against lymphoid leukemia P388 in rats at a dose of 10 mg/kg; format: functional
Method in brief: (§2)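 Lymphoid leukaemia P 388 in rats, four animals per group, given 10 mg/kg. Survivors counted. Activity expressed as T/C (%) of treated versus control.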

Rattus norvegicus [13] = assay: Number of survivors out of 4 rats treated at 10 mg/kg; format: functional; method in brief: as §2
Rattus norvegicus [14] = assay: Anticancer activity against Lymphoid Leukemia L-1210 in rats at dose of 12.5 mg/kg; format: functional
Rattus norvegicus [15] = assay: Anticancer activity against Lymphoid Leukemia L-1210 in rats at dose of 25.0 mg/kg; Toxic; format: functional, organism-based; design: dose 25 mg/kg
Rattus norvegicus [16] = assay: Number of survivors out of 6 rats treated at 12.5 mg/kg; format: functional
Rattus norvegicus [17] = assay: Number of survivors out of 6 rats treated at 25 mg/kg; format: functional; method in brief: as §1

Molecule | MIC (Aspergillus fumigatus) [mg/L] | MIC (Candida albicans [1]) [mg/L] | MIC (Cryptococcus neoformans [2]) [mg/L] | MIC (Klebsiella pneumoniae) [mg/L] | MIC (Microsporum canis) [mg/L] | MIC (Pseudomonas aeruginosa) [mg/L] | MIC (Staphylococcus aureus) [mg/L] | MIC (Trichophyton benhamiae) [mg/L] | MIC [3] [mg/L] | further results
O=C(O)CCCSC1=CC(=O)c2c(O)ccc(O)c2C1=O | > 50 | 3.12 (≈ 10.1 µM) | 1.56 (≈ 5.06 µM) | 50 (≈ 162 µM) | 3.12 (≈ 10.1 µM) | > 50 | > 50 | 3.12 (≈ 10.1 µM) | 12.5 (≈ 40.5 µM) | 
O=C1C(Sc2ccccc2)=C(Sc2ccccc2)C(=O)c2c(Cl)ccc(O)c21 | 50 (≈ 118 µM) | > 50 | > 50 |  | 50 (≈ 118 µM) |  |  | > 50 |  | 
C[C@@H]1[C@H](O)[C@@H](C)/C=C/C=C/C=C/C=C/C=C/C=C/C=C/[C@H](O[C@@H]2O[C@H](C)[C@@H](O)[C@H](N)[C@@H]2O)C[C@@H]2O[C@](O)(C[C@@H](O)C[C@@H](O)[C@H](O)CC[C@@H](O)C[C@@H](O)CC(=O)O[C@H]1C)C[C@H](O)[C@H]2C(=O)O [AMPHOTERICIN B] |  | 0.39 (≈ 0.422 µM) | 0.78 (≈ 0.844 µM) |  | 1.56 (≈ 1.69 µM) |  |  | 1.56 (≈ 1.69 µM) |  | 
O=C(O)CCCSC1=CC(=O)c2ccccc2C1=O | > 50 | > 50 | > 50 | 50 (≈ 181 µM) | > 50 |  | 12.5 (≈ 45.2 µM) | 25 (≈ 90.5 µM) |  | T/C (Rattus norvegicus [4]): 89%; T/C (Rattus norvegicus [5]): 96%; T/C (Rattus norvegicus [6]): 100%; Survivors (Rattus norvegicus [7]): 6; Survivors (Rattus norvegicus [8]): 6; Survivors (Rattus norvegicus [9]): 6
O=C(O)c1ccccc1SC1=CC(=O)c2c(Cl)ccc(O)c2C1=O | > 50 | > 50 | > 50 | 25 (≈ 69.3 µM) | > 50 | 50 (≈ 139 µM) | > 50 | 25 (≈ 69.3 µM) | > 50 | 
O=C1C(=O)c2ccccc2C(O)=C1Sc1ccccc1 | > 50 | 25 (≈ 88.6 µM) | > 50 |  | 25 (≈ 88.6 µM) |  |  | 6.25 (≈ 22.1 µM) |  | Inhibition (Influenza A virus): 50%
NYSTATIN |  |  |  |  |  |  |  |  |  | MIC (Candida albicans [10]): 7.9 mg/L; MIC (Cryptococcus neoformans [11]): 3.9 mg/L
O=C1C(Sc2cccc3ccccc23)=C(Sc2cccc3ccccc23)C(=O)c2c(Cl)ccc(O)c21 | > 50 | 50 (≈ 95.2 µM) | > 50 |  | > 50 |  |  | 50 (≈ 95.2 µM) |  | 
GENTAMICIN |  |  |  | 0.39 |  | 0.78 | 0.78 |  |  | 
O=C1C=C(SCCC(=O)N2CCCCC2)C(=O)c2ccccc21 |  |  |  |  |  |  |  |  |  | T/C (Rattus norvegicus [12]): 30%; Survivors (Rattus norvegicus [13]): 4
O=C1C(Sc2cccc3ccccc23)=C(Sc2cccc3ccccc23)C(=O)c2ccccc21 |  |  |  | > 50 |  | > 50 | 50 (≈ 105 µM) |  | > 50 | 
O=C(O)CCCSC1=CC(=O)c2c(Cl)ccc(O)c2C1=O | > 50 | > 50 | > 50 |  | > 50 |  |  | 25 (≈ 76.5 µM) |  | 
NC(=O)CCSC1=CC(=O)c2ccccc2C1=O |  |  |  |  |  |  |  |  |  | T/C (Rattus norvegicus [12]): 49%; Survivors (Rattus norvegicus [13]): 4
O=C1C=C(Sc2ccccc2)C(=O)c2ccccc21 | 25 (≈ 93.9 µM) | 12.5 (≈ 46.9 µM) | 1.56 (≈ 5.86 µM) | > 50 | < 0.98 | > 50 | 25 (≈ 93.9 µM) | < 0.78 | > 50 | 
O=C(O)CCSC1=CC(=O)c2c(O)ccc(O)c2C1=O |  |  |  |  |  |  |  |  |  | Inhibition (Influenza A virus): 52%
Clc1ccc(COC(Cn2ccnc2)c2ccc(Cl)cc2Cl)c(Cl)c1 (stereo not drawn) [MICONAZOLE] | 12.5 (≈ 30 µM) | 25 (≈ 60.1 µM) | 12.5 (≈ 30 µM) |  | < 0.78 |  |  | < 0.78 |  | 
O=C(O)CCSC1=CC(=O)c2ccccc2C1=O |  |  |  | 50 (≈ 191 µM) |  | 12.5 (≈ 47.7 µM) | 12.5 (≈ 47.7 µM) |  | 25 (≈ 95.3 µM) | T/C (Rattus norvegicus [14]): 110%; T/C (Rattus norvegicus [15]): Toxic; T/C (Rattus norvegicus [6]): 115%; Survivors (Rattus norvegicus [16]): 6; Survivors (Rattus norvegicus [17]): 1; Survivors (Rattus norvegicus [9]): 6
O=C1C=CC(=O)C(Sc2ccccc2C(=O)O)=C1 | > 50 | > 50 | 50 (≈ 192 µM) | 25 (≈ 96.1 µM) | > 50 | 25 (≈ 96.1 µM) | > 50 | > 50 | > 50 | 
O=C1C=CC(=O)c2c1c(O)c1sc3ccccc3c(=O)c1c2O | > 50 | > 50 | > 50 |  | > 50 |  |  | 25 (≈ 77.1 µM) |  | 
